Results as given in ChEMBL document CHEMBL5154665, “Design, synthesis, biochemical evaluation, radiolabeling and in vivo imaging with high affinity class-IIa histone deacetylase inhibitor for molecular imaging and targeted therapy” (Eur J Med Chem, 2022).

Assays:
[1] = Inhibition of HDAC class 2a in human THP-1 cells using TFA-lysine as fluorogenic substrate by fluorescence microplate reader assay; format: cell-based
[2] = Inhibition of HDAC class 2a in human HT-29 cells using TFA-lysine as fluorogenic substrate by fluorescence microplate reader assay; format: cell-based
In short: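 HT-29 cells were plated at 200,000 cells/well in RPMI without phenol red with 0.1% FBS, with 100 µM Boc-Lys-TFA for class IIa or 200 µM Boc-Lys-Ac for class I/IIb. Compounds ran as an 11-point curve (5% final DMSO), with 5 µM trichostatin A as the positive control. Incubation was 3 h at 37 °C, then trypsin developer with Tween 80 for 1 h to lyse cells and release fluorophore.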

[3] = Inhibition of HDAC class 2a in human HT-29 cells using Boc-Lys-TFA as substrate incubated for 3 hrs by microplate reader assay; format: cell-based; settings: HT-29, 3 h
Histone deacetylase 5 = Histone deacetylase 5 (Homo sapiens, UniProt Q9UQL6); test: Inhibition of recombinant human HDAC5 using fluorogenic substrate by fluorescence microplate reader assay
In short: (§1)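 Recombinant human HDAC isoforms were tested at 9 inhibitor dilutions in commercial fluorogenic enzyme kits, per the manufacturer's protocol. For class IIa enzymes, deacetylation of a TFA-lysine substrate lets trypsin release a fluorophore, read on a microplate reader. IC50 came from a nonlinear fit of % HDAC activity inhibition against compound concentration.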

[4] = Inhibition of HDAC class 2b in human PANC-1 cells using TFA-lysine as fluorogenic substrate by fluorescence microplate reader assay; format: cell-based
[5] = biological target: Class 1 histone deacetylase (Homo sapiens, UniProt Q13547+O15379+Q92769+Q9BY41); test: Inhibition of HDAC class 1 in human THP-1 cells using TFA-lysine as fluorogenic substrate by fluorescence microplate reader assay; format: cell-based
Histone deacetylase 3 = Histone deacetylase 3 (Homo sapiens, UniProt O15379); test: Inhibition of recombinant human HDAC3 using fluorogenic substrate by fluorescence microplate reader assay; in short: as §1
[6] = biological target: T1, Polyamine deacetylase HDAC10 (Homo sapiens, UniProt Q969S8); test: Inhibition of recombinant human HDAC10 using fluorogenic substrate by fluorescence microplate reader assay; in short: as §1
T1 sequence (Q969S8 whole entry): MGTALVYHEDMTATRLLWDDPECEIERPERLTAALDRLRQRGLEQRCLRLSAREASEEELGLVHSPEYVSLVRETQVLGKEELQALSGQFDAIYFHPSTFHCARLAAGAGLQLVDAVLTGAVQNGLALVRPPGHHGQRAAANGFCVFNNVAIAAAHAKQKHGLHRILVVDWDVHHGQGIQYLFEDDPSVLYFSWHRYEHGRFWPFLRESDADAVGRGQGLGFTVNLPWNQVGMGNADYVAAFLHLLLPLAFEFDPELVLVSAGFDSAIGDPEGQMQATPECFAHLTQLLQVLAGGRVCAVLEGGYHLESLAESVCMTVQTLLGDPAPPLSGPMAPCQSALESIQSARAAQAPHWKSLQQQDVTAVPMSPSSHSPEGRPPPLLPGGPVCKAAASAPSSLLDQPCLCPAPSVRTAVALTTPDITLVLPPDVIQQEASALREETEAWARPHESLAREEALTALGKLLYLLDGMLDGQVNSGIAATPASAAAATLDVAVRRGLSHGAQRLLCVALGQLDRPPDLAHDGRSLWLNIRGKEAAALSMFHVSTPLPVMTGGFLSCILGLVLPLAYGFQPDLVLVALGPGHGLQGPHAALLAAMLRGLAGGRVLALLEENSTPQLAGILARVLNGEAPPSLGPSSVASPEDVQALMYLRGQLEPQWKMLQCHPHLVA

[7] = Inhibition of HDAC class 2a in human PANC-1 cells using TFA-lysine as fluorogenic substrate by fluorescence microplate reader assay; format: cell-based
[8] = biological target: T2, Protein deacetylase HDAC6 (Homo sapiens, UniProt Q9UBN7); test: Inhibition of recombinant human HDAC6 using fluorogenic substrate by fluorescence microplate reader assay; in short: as §1
T2 sequence (Q9UBN7 whole entry): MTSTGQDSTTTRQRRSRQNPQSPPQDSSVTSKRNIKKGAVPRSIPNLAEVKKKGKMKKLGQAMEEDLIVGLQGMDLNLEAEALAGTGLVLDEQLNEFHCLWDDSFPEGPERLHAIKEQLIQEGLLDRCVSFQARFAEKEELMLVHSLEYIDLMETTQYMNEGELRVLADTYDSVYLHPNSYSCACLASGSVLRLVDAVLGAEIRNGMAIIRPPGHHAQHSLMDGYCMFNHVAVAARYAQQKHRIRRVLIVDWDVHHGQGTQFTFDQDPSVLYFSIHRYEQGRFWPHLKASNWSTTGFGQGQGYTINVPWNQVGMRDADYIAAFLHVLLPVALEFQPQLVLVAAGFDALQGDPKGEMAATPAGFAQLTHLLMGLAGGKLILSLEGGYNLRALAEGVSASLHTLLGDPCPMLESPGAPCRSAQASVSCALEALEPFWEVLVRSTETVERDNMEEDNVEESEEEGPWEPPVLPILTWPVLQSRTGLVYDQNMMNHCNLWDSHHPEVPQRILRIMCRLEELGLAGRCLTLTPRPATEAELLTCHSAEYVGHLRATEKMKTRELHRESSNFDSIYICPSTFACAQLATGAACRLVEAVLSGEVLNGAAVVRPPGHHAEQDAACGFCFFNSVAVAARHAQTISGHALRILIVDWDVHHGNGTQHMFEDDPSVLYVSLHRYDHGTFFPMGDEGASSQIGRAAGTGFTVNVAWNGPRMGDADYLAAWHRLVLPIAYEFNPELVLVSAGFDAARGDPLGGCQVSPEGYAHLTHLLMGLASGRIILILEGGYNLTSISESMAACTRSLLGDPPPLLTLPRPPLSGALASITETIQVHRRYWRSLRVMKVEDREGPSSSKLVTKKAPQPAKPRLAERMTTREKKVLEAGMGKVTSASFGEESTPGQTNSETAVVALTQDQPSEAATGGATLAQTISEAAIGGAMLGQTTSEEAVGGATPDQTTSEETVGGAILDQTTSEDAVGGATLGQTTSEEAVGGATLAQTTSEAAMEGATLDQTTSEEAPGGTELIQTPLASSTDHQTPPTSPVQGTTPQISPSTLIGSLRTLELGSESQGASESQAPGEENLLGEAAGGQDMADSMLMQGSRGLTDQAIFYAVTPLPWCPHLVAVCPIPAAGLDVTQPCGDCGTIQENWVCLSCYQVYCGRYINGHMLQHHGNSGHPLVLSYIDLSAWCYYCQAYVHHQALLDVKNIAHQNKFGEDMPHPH

Sequence of Histone deacetylase 5 (Q9UQL6 whole entry, canonical isoform): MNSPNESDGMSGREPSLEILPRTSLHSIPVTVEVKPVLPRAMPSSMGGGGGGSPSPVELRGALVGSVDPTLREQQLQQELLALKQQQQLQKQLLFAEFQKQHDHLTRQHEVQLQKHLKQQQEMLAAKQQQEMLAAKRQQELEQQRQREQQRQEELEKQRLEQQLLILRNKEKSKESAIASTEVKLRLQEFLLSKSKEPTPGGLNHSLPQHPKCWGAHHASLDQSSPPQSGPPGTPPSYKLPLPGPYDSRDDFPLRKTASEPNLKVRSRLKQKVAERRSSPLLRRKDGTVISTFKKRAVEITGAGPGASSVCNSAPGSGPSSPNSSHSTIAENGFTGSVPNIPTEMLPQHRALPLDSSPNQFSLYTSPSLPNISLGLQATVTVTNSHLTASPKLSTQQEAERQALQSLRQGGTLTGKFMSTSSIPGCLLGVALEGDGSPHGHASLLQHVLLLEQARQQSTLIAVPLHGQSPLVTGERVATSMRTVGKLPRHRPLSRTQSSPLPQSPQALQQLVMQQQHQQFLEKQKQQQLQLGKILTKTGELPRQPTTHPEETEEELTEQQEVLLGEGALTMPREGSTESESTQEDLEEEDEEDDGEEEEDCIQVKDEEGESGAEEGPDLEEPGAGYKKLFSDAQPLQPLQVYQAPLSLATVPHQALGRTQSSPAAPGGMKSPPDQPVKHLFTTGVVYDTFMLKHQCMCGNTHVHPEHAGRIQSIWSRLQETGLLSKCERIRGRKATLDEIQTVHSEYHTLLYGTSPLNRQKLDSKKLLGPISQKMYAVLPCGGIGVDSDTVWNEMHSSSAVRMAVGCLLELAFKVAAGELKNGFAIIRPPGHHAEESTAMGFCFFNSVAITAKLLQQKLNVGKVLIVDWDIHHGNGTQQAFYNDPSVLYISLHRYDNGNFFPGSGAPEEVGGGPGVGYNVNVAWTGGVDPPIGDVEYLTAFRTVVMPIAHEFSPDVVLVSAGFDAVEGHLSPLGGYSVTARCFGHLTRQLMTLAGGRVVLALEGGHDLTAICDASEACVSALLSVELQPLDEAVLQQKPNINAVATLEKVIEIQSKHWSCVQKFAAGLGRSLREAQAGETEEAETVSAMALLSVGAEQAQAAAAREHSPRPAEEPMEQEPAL
Sequence of Histone deacetylase 3 (O15379 whole entry): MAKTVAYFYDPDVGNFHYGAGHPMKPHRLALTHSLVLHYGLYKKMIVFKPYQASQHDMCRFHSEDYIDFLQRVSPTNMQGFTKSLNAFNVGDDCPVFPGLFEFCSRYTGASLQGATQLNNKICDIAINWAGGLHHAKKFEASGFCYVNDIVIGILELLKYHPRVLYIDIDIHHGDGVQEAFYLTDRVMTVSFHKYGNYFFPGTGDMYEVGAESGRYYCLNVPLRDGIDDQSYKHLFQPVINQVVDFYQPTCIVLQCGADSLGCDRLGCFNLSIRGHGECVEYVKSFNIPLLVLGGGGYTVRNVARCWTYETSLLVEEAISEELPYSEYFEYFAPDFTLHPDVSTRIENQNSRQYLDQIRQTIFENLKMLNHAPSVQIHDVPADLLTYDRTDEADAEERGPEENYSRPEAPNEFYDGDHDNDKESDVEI

IC50 [1]: 887 nM
IC50 [2]: 1000 nM
IC50 [3]: 1000 nM
IC50 (Histone deacetylase 5): 148 nM
IC50 [4]: > 5000 nM
IC50 [5]: > 5000 nM
IC50 (Histone deacetylase 3): > 5000 nM
IC50 [6]: > 5000 nM
IC50 [7]: 888 nM
IC50 [8]: > 5000 nM
SMILES: CC(C)(CNC(=O)c1cccc(-c2noc(C(F)(F)F)n2)c1)c1coc(-c2ccccc2)n1
